Consider 29 molecules from ChEMBL document CHEMBL1128671, “New (2-methoxyphenyl)piperazine derivatives as 5-HT1A receptor ligands with reduced alpha 1-adrenergic activity. Synthesis and structure-affinity relationships” (J Med Chem, 1995).

Assay [1] deals with T1, 5-hydroxytryptamine receptor 1A (Rattus norvegicus, UniProt P19327).
T1 sequence (P19327 whole entry): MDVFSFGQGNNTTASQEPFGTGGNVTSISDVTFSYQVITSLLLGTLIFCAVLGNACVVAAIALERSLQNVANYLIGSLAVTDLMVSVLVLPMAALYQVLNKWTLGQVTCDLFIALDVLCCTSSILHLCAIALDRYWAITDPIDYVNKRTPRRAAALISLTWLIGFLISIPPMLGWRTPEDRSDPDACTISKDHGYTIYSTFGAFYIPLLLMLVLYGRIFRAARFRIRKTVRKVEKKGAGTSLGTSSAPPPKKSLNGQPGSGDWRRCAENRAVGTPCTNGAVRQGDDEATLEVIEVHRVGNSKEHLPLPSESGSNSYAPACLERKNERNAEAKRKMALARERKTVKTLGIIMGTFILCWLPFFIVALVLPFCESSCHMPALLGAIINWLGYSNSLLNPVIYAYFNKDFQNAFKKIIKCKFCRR
In words: In vitro ability to displace [3H]8-OH-DPAT from 5-hydroxytryptamine 1A receptor sites of rat brain cortex. A digest of the protocol: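 Male Wistar rat cerebral cortex membranes in 50 mM Tris-HCl with 4 mM CaCl2, 0.1% ascorbate and 10 μM pargyline. Nonspecific binding defined with 10 μM 5-HT. Read by filtration and scintillation counting. Twelve displacer concentrations, triplicate samples, two experiments. IC50/Ki obtained by nonlinear regression.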

Assay [2] addresses Adrenergic receptor alpha-1 (Oryctolagus cuniculus). In words: Antagonistic activity at Alpha-1 adrenergic receptor was performed on ring segments of rabbit thoracic aorta contracted by noradrenaline.

Molecules are shown by their SMILES. Where only a bound is given, the exact number is not on record here.

What is called Ki is the equilibrium dissociation constant of an inhibitor or competing ligand from its target. The low end stands for a stronger hold on the target, the high end for a looser hold on the target. In general, pA2 refers to the negative logarithm of the molar antagonist concentration that doubles the agonist concentration needed for the same response.

Regarding `COc1ccccc1N1CCN(CCCCNC(=O)c2sccc2C)CC1`, the Ki in assay [1] worked out at 1.53 nM.
On to `COc1ccccc1N1CCN(CCCCNC(=O)C2CC3CCC2C3)CC1` (stereo not given), for which the Ki in assay [1] is 0.23 nM.
`COc1ccccc1N1CCN(CCCCNC(=O)C2CC3C=CC2C3)CC1` (stereo not given) displayed an inhibition constant Ki in assay [1] of 0.38 nM. This molecule returned a pA2 in assay [2] of 8.53.
`COc1ccccc1N1CCN(CCNC(=O)c2ccc(C)s2)CC1` displayed a Ki in assay [1] of 2.29 nM.
As to `COc1ccccc1N1CCN(CCNC(=O)c2sccc2C)CC1`, in assay [1], the affinity, expressed as Ki, was 3.09 nM.
The same measure, in the same setting: to `COc1ccccc1N1CCN(CCCCNC(=O)Cc2ccsc2)CC1` belongs 17.5 nM.
As to `COc1ccccc1N1CCN(CCCNC(=O)c2ccc[nH]2)CC1`, in assay [1], the Ki was 201 nM.
In assay [1], `COc1ccccc1N1CCN(CCCCNC(=O)c2ccc(C)s2)CC1` displayed a Ki of 3.8 nM. The same molecule returned a pA2 in assay [2] of less than 7.
Consider `COc1ccccc1N1CCN(CCCCNC(=O)c2sccc2Cl)CC1`, for which, in assay [1], the affinity, expressed as Ki, was 3.34 nM.
Regarding `COc1ccccc1N1CCN(CCCCNC(=O)c2cccs2)CC1`, in assay [1], the inhibition constant (Ki) turned out to be 2.34 nM. In assay [2], this molecule displayed a pA2 of 9.16.
The corresponding values for `COc1ccccc1N1CCN(CCCCNC(=O)c2cccn2C)CC1.O=C(O)/C=C/C(=O)O` are 0.74 nM and 7.72.
As for `COc1ccccc1N1CCN(CCCCNC(=O)c2sccc2OC)CC1`, affinity in assay [1] was put at a Ki of 32.1 nM.
The same measure, in the same setting: to `COc1ccccc1N1CCN(CCNC(=O)Cc2ccsc2)CC1` belongs 32.3 nM.
The same measure, in the same setting: to `COc1ccccc1N1CCN(CCNC(=O)C2CC3CCC2C3)CC1` (stereo not given) belongs 0.12 nM; to `COc1ccccc1N1CCN(CCCCNC(=O)C2CCC3CCCC32)CC1` (stereo not given), 0.63 nM; to `COc1ccccc1N1CCN(CCCCNC(=O)C2CCCC2)CC1`, 1.88 nM.
As for `COc1ccccc1N1CCN(CCNC(=O)C2CCCC2)CC1`, in assay [1], the affinity corresponds to a Ki of 4.68 nM.
On the same count and under the same terms, to `COc1ccccc1N1CCN(CCCCNC(=O)c2cccnc2)CC1` belongs 25.2 nM; to `COc1ccccc1N1CCN(CCNC(=O)C2CC3C=CC2C3)CC1` (stereo not given), 0.27 nM; to `COc1ccccc1N1CCN(CCCNC(=O)c2cccnc2)CC1`, 321 nM.
`COc1ccccc1N1CCN(CCNC(=O)C2CCC3CCCC32)CC1` (stereo not given) displayed a Ki in assay [1] of 0.24 nM.
On the same count and under the same terms, the figure for `COc1ccccc1N1CCN(CCNC(=O)c2cccnc2)CC1` is 362 nM.
As for `COc1ccccc1N1CCN(CCNC(=O)c2ccsc2)CC1`, the affinity in assay [1] corresponds to a Ki of 6.83 nM. Moreover, the pA2 in assay [2] is recorded as less than 7.
Consider `COc1ccccc1N1CCN(CCCCNC(=O)c2ccc[nH]2)CC1`, for which the affinity in assay [1] corresponds to a Ki of 12.5 nM.
The same measure, in the same setting: to `COc1ccccc1N1CCN(CCNC(=O)c2ccc[nH]2)CC1` belongs 20.3 nM; to `COc1ccccc1N1CCN(CCCNC(=O)C2CCC3CCCC32)CC1` (stereo not given), 11.6 nM; to `COc1ccccc1N1CCN(CCCCNC(=O)c2ccsc2)CC1`, 2.2 nM.
In the case of `COc1ccccc1N1CCN(CCNC(=O)c2cccn2C)CC1`, the Ki in assay [1] came to 1.19 nM. The molecule also gave a pA2 in assay [2] of less than 7.
`COc1ccccc1N1CCN(CCCCNC(=O)c2ccco2)CC1` returned an inhibitory constant (Ki) in assay [1] of 55.7 nM.
